The source made the active and inactive calls. The rule behind the calls is not given here.
What was measured:
[1] = Cytotoxicity against human HGF cells; format: cell-based
[2] = Cytotoxicity against human HPC cells; format: cell-based
[3] = Cytotoxicity against human HPLF cells; format: cell-based
[4] = test system: HL-60; assay: Cytotoxicity against human HL60 cells; format: functional
In short: (§1)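 Each value is the mean of two independent determinations.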

[5] = test system: HSC-2; assay: Cytotoxicity against human HSC2 cells; format: functional; in short: as §1
[6] = test system: HSC-4; assay: Cytotoxicity against human HSC4 cells; format: functional; in short: as §1
[7] = test system: HL-60; assay: Selectivity index, ratio of CC50 for human normal cells to CC50 for human HL60 cells; format: functional
In short: (§2)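 Ratio of the mean CC50 over three normal human lines (HGF gingival fibroblasts, HPC pulp cells, HPLF periodontal ligament fibroblasts) to the CC50 for the given tumor line. Each CC50 is the mean of two independent determinations.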

[8] = test system: HSC-2; assay: Selectivity index, ratio of CC50 for human normal cells to CC50 for human HSC2 cells; format: functional; in short: as §2
[9] = test system: HSC-4; assay: Selectivity index, ratio of CC50 for human normal cells to CC50 for human HSC4 cells; format: functional; in short: as §2
[10] = test system: HL-60; assay: Induction of bell-shaped internucleosomal DNA fragmentation in human HL60 cells at 1 to 2 uM after 7 hrs; format: functional, cell-based
[11] = test system: HSC-2; assay: Induction of bell-shaped internucleosomal DNA fragmentation in human HSC2 cells at 2 to 32 uM after 7 hrs; format: functional, cell-based
[12] = test system: HSC-2; assay: Induction of acidic organelles formation in human HSC2 cells at 4 to 8 uM after 6 hrs; format: functional, cell-based
In short: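 Acidic organelle formation scored in HSC-2 cells after 6 h exposure; reference condition was culture in Hank's balanced salt solution for 1 h.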

[13] = test system: HT-29; assay: Cell cycle arrest in human HT-29 cells assessed as accumulation at G1 phase at 5 uM after 48 hrs by flow cytometry; format: functional
In short: (§3)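 HT29 cells plated and grown 48 h to 50–60% confluency, then exposed to compound for 48 h. Cells trypsinized, PBS-washed, fixed overnight in 70% ethanol at 4 °C. Held 1 h on ice, then DNA content read by flow cytometry.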

[14] = test system: HT-29; assay: Cell cycle arrest in human HT-29 cells assessed as accumulation at sub-G1 phase at 5 uM after 48 hrs by flow cytometry; format: functional; in short: as §3
[15] = test system: HT-29; assay: Cell cycle arrest in human HT-29 cells assessed as accumulation at S phase at 5 uM after 48 hrs by flow cytometry; format: functional; in short: as §3
[16] = test system: HT-29; assay: Cell cycle arrest in human HT-29 cells assessed as accumulation at G2/M phase at 5 uM after 48 hrs by flow cytometry; format: functional; in short: as §3
[17] = test system: HT-29; assay: Cytotoxicity against human HT-29 cells after 96 hrs by MTT assay; format: functional, cell-based; conditions: HT-29, 96 h
In short: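 HT29 cells (ATCC) kept in DMEM with 10% fetal calf serum under 5% CO2 at 37 °C. Cells detached with trypsin and seeded at 9000 cells/well, then allowed 24 h to attach. Compound added at a range of concentrations; medium-only wells served as controls. After 96 h, proliferation was estimated from MTT reduction read at 540 nm.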

Structure (SMILES)	CC50 [1] [µM]	CC50 [2] [µM]	CC50 [3] [µM]	CC50 [4] [nM]	CC50 [5] [nM]	CC50 [6] [nM]	Selectivity Index [7]	Selectivity Index [8]	Selectivity Index [9]	Activity [10]	Activity [11]	Activity [12]	Activity [13] [%]	Activity [14] [%]	Activity [15] [%]	Activity [16] [%]	IC50 [17] [µM]
CC[N+](C)(CC)CCOc1ccc(C(=O)N2C/C(=C\c3ccccc3)C(=O)/C(=C/c3ccccc3)C2)cc1.[I-]	160	170	79	82000	130000	82000	1.7	1.1	1.7	–	–	–	–	–	–	–	–
Cl.O=C1/C(=C/c2ccc([N+](=O)[O-])cc2)CN(C(=O)c2ccc(OCCN3CCCCC3)cc2)C/C1=C\c1ccc([N+](=O)[O-])cc1	8	3.9	4.9	290	860	900	19	6.5	6.2	–	–	–	–	–	–	–	–
Cc1ccc(/C=C2\CN(C(=O)c3ccc(OCCN(C)C)cc3)C/C(=C\c3ccc(C)cc3)C2=O)cc1.Cl	7.9	7.2	3.4	850	1400	2100	7.3	4.4	3	–	–	–	–	–	–	–	–
CC[N+](C)(CC)CCOc1ccc(C(=O)N2C/C(=C\c3ccc(C)cc3)C(=O)/C(=C/c3ccc(C)cc3)C2)cc1.[I-]	34	29	8.3	16000	17000	17000	1.5	1.4	1.4	–	–	–	–	–	–	–	–
CCN(CC)CCOc1ccc(C(=O)N2C/C(=C\c3ccc([N+](=O)[O-])cc3)C(=O)/C(=C/c3ccc([N+](=O)[O-])cc3)C2)cc1.Cl	5	4.5	5.9	–	–	–	20	5.2	4.6	–	–	–	–	–	–	–	–
Cc1ccc(/C=C2\CN(C(=O)c3ccc(OCCN4CCOCC4)cc3)C/C(=C\c3ccc(C)cc3)C2=O)cc1.Cl	10	49	12	1200	1600	2000	20	15	12	–	–	–	–	–	–	–	–
CC[N+](C)(CC)CCOc1ccc(C(=O)N2C/C(=C\c3ccc(Cl)cc3)C(=O)/C(=C/c3ccc(Cl)cc3)C2)cc1.[I-]	> 400	> 400	9.4	64000	> 400000	220000	>4.2	0.7	>1.2	–	–	–	–	–	–	–	–
CCN(CC)CCOc1ccc(C(=O)N2C/C(=C\c3ccc(C)cc3)C(=O)/C(=C/c3ccc(C)cc3)C2)cc1.Cl	3.6	9.3	4.6	–	–	–	7.3	2.6	2.5	–	–	–	–	–	–	–	–
Cl.O=C1/C(=C/c2ccccc2)CN(C(=O)c2ccc(OCCN3CCCCC3)cc2)C/C1=C\c1ccccc1	4.6	12	7.4	1400	3000	2500	5.7	2.7	3.2	–	–	–	–	–	–	–	–
CN(C)CCOc1ccc(C(=O)N2C/C(=C\c3ccc(Cl)cc3)C(=O)/C(=C/c3ccc(Cl)cc3)C2)cc1.Cl	23	11	4.3	1700	2300	1800	7.5	5.6	7.1	–	–	–	–	–	–	–	–
Cl.O=C1/C(=C/c2ccccc2)CN(C(=O)c2ccc(OCCN3CCOCC3)cc2)C/C1=C\c1ccccc1	83	95	30	1200	2400	2400	58	29	29	Active	inactive	Active	50.5	11.4	25.2	11.1	3.75
CN(C)CCOc1ccc(C(=O)N2C/C(=C\c3ccc([N+](=O)[O-])cc3)C(=O)/C(=C/c3ccc([N+](=O)[O-])cc3)C2)cc1.Cl	7	5.2	5.9	310	930	710	19	6.5	8.5	–	–	–	–	–	–	–	–
Cl.O=C1/C(=C/c2ccc(Cl)cc2)CN(C(=O)c2ccc(OCCN3CCOCC3)cc2)C/C1=C\c1ccc(Cl)cc1	400	> 400	360	36000	71000	18000	> 11	>5.5	>22	–	–	–	–	–	–	–	–
Cl.O=C1/C(=C/c2ccc([N+](=O)[O-])cc2)CN(C(=O)c2ccc(OCCN3CCOCC3)cc2)C/C1=C\c1ccc([N+](=O)[O-])cc1	12	8.2	9.3	350	760	740	28	13	13	–	–	–	–	–	–	–	–
CCN(CC)CCOc1ccc(C(=O)N2C/C(=C\c3ccccc3)C(=O)/C(=C/c3ccccc3)C2)cc1.Cl	4.2	12	6	610	3100	2000	12	2.4	3.7	–	–	–	–	–	–	–	–
N[C@@H](Cc1ccc(N(CCCl)CCCl)cc1)C(=O)O	> 200	> 200	> 200	–	–	–	>33	>5.7	>2.5	–	–	–	–	–	–	–	–
Cc1ccc(/C=C2\CN(C(=O)c3ccc(OCCN4CCCCC4)cc3)C/C(=C\c3ccc(C)cc3)C2=O)cc1.Cl	6	15	5.5	2300	2900	4100	3.8	3	2.2	–	–	–	–	–	–	–	–
CC[N+](C)(CC)CCOc1ccc(C(=O)N2C/C(=C\c3ccc([N+](=O)[O-])cc3)C(=O)/C(=C/c3ccc([N+](=O)[O-])cc3)C2)cc1.[I-]	93	130	13	29000	67000	61000	2.7	1.2	1.3	–	–	–	–	–	–	–	–
CN(C)CCOc1ccc(C(=O)N2C/C(=C\c3ccccc3)C(=O)/C(=C/c3ccccc3)C2)cc1.Cl	3.6	13	8.9	1000	3800	2100	8.5	2.2	4.1	–	–	–	–	–	–	–	–
Cl.O=C1/C(=C/c2ccc(Cl)cc2)CN(C(=O)c2ccc(OCCN3CCCCC3)cc2)C/C1=C\c1ccc(Cl)cc1	> 400	> 400	340	–	–	–	>6	>3.5	>7.9	–	–	–	–	–	–	–	–
CCN(CC)CCOc1ccc(C(=O)N2C/C(=C\c3ccc(Cl)cc3)C(=O)/C(=C/c3ccc(Cl)cc3)C2)cc1.Cl	230	> 400	> 400	–	–	–	>7.5	>2.1	>10	–	–	–	–	–	–	–	–
